Tests used:
[1] = Inhibition of full-length myosin ATPase activity in bovine cardiac myofibrils; assay type: subcellular, Bos taurus, Heart
How it was run: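 Bovine cardiac myofibril ATPase assay run at a calcium level giving 75% of maximal activity.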

[2] = Plasma protein binding in rat assessed as unbound fraction; assay type: ADME, cell-free
[3] = Clearance in Sprague-Dawley rat at 1 mg/kg; assay type: ADME, organism-based; settings: in vivo
How it was run: (§1)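 Rat PK with iv and po administration at 1 mg/kg. Clearance and half-life came from the iv arm, and bioavailability from the iv/po comparison.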

[4] = Plasma protein binding in rat plasma assessed as unbound concentration at 5 uM incubated for 6 hrs by HPLC analysis; assay type: ADME, cell-free
[5] = Metabolic stability in human liver microsomes assessed as intrinsic clearance measured upto 90mins by HPLC/MS/MS analysis; assay type: ADME, Microsome; settings: read-out: CLH
[6] = Clearance in Sprague-Dawley rat at 1 mg/kg; settings: in vivo
[7] = Bioavailability in Sprague-Dawley rat at 1 mg/kg, po or 1 mg/kg, iv; assay type: ADME, organism-based; settings: in vivo; how it was run: as §1
[8] = Half life in Sprague-Dawley rat at 1 mg/kg; assay type: ADME, organism-based; settings: in vivo; how it was run: as §1
[9] = Metabolic stability in rat liver microsomes assessed as intrinsic clearance measured upto 90mins by HPLC/MS/MS analysis; assay type: ADME, Microsome; settings: read-out: CLH

Row | IC50 [1] | fraction unbound [2] | clearance [3] | fraction unbound at 6 h, 5 µM [4] | CLint scaled [5] | clearance [6] | bioavailability [7] | half-life [8] | CLint scaled [9] | Structure (SMILES)
1 | > 39000 nM |  |  |  |  |  |  |  |  | COCCc1nc(-c2ccc3c(c2)CC[C@H]3NC(=O)c2cnn(C)c2)no1
2 | 800 nM | 0.051 | 40 mL/min/kg | 0.1 | < 11 mL/min/kg | 40 mL/min/kg | 0% | 14.7 h |  | CCc1nc(-c2ccc3c(c2)CC[C@H]3NC(=O)c2ocnc2C)no1
3 | 7600 nM |  |  | 0.089 | < 11 mL/min/kg |  |  |  | < 21 mL/min/kg | Cc1nc(-c2ccc3c(c2)CCC3NC(=O)c2cnc(C)n2C)no1 (racemic)
4 | 1900 nM |  | 3 mL/min/kg | 0.049 | < 11 mL/min/kg | 3 mL/min/kg | 70% | 13.8 h | < 21 mL/min/kg | Cc1cc(C(=O)N[C@@H]2CCc3cc(-c4noc(C5CC5)n4)ccc32)ccn1
5 | > 39000 nM |  |  |  |  |  |  |  |  | Cn1cc(C(=O)N[C@@H]2CCc3cc(-c4ncon4)ccc32)cn1
6 | 8100 nM |  |  | 0.072 | < 11 mL/min/kg |  |  |  | 48 mL/min/kg | Cc1cc(C(=O)NC2CCc3cc(-c4noc(C)n4)ccc32)on1 (racemic)
7 | 1200 nM |  | 44 mL/min/kg | 0.31 | < 11 mL/min/kg | 44 mL/min/kg | 16% | 6.6 h |  | CCc1nc(-c2ccc3c(c2)CC[C@H]3NC(=O)c2ccnnc2)no1
8 | 4100 nM |  |  |  |  |  |  |  |  | CC(C)c1nc(-c2ccc3c(c2)CC[C@H]3NC(=O)c2cnn(C)c2)no1
9 | 2500 nM |  |  | 0.064 | < 11 mL/min/kg |  |  |  | 46 mL/min/kg | Cc1nc(-c2ccc3c(c2)CCC3NC(=O)c2oncc2C)no1 (racemic)
10 | 1800 nM | 0.046 | 20 mL/min/kg | 0.092 | < 11 mL/min/kg | 20 mL/min/kg | 26% | 5.9 h | 24 mL/min/kg | CCc1nc(-c2ccc3c(c2)CC[C@H]3NC(=O)c2cc(C)ncn2)no1
11 | 1900 nM | 0.089 | 16 mL/min/kg | 0.17 | < 11 mL/min/kg | 16 mL/min/kg | 52% | 4.6 h | < 21 mL/min/kg | CC(C)c1nc(-c2ccc3c(c2)CC[C@H]3NC(=O)c2nnn(C)n2)no1
12 | 1200 nM | 0.021 | 13 mL/min/kg | 0.084 | < 11 mL/min/kg | 13 mL/min/kg | 32% | 3.5 h | 23 mL/min/kg | CCc1nc(-c2ccc3c(c2)CC[C@H]3NC(=O)c2ccnc(C)c2)no1
13 | 1900 nM |  |  | 0.043 | 24 mL/min/kg |  |  |  | > 124 mL/min/kg | Cc1nc(-c2ccc3c(c2)CCC3NC(=O)c2ccccc2)no1 (racemic)
14 | 2700 nM |  | 14 mL/min/kg | 0.053 | < 11 mL/min/kg | 14 mL/min/kg | 79% | 4.6 h | 23 mL/min/kg | Cc1cc(C(=O)N[C@@H]2CCc3cc(-c4noc(C(C)C)n4)ccc32)ccn1
15 | 7100 nM |  |  | 0.097 | < 11 mL/min/kg |  |  |  | < 21 mL/min/kg | Cc1cc(C(=O)NC2CCc3cc(-c4noc(C)n4)ccc32)ccn1 (racemic)
16 | 1000 nM |  |  | 0.023 | > 62 mL/min/kg |  |  |  | > 124 mL/min/kg | CCc1nc(-c2ccc3c(c2)CCC3NC(=O)c2ccccc2)no1 (racemic)
17 | 5100 nM |  |  | 0.19 | < 11 mL/min/kg |  |  |  | < 21 mL/min/kg | Cc1nc(-c2ccc3c(c2)CCC3NC(=O)c2nnn(C)n2)no1 (racemic)
18 | > 39000 nM |  |  |  |  |  |  |  |  | Cn1cc(C(=O)N[C@@H]2CCc3cc(-c4noc(CCO)n4)ccc32)cn1

From ChEMBL document CHEMBL4831540, “Discovery of Aficamten (CK-274), a Next-Generation Cardiac Myosin Inhibitor for the Treatment of Hypertrophic Cardiomyopathy” (J Med Chem, 2021)
